Screening data as filed in PubChem.
RAD54 branch = inhibitors of human RAD54 branch migration; Q92698; RAD54 Holliday junction branch migration, FAM/BHQ fluorescence; inhibition, % at 10.4 µM; actives 0.14% (n = 360,000); AID 602329;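 active = mean normalized replicate activity at least 40 and at least half of replicates scoring 40 or more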;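 also: 0% = median of neutral control wells and 100% = median of positive control wells; inhibitors cause a drop in the FAM fluorescence signal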
Target sequence (Q92698 whole entry, looked up): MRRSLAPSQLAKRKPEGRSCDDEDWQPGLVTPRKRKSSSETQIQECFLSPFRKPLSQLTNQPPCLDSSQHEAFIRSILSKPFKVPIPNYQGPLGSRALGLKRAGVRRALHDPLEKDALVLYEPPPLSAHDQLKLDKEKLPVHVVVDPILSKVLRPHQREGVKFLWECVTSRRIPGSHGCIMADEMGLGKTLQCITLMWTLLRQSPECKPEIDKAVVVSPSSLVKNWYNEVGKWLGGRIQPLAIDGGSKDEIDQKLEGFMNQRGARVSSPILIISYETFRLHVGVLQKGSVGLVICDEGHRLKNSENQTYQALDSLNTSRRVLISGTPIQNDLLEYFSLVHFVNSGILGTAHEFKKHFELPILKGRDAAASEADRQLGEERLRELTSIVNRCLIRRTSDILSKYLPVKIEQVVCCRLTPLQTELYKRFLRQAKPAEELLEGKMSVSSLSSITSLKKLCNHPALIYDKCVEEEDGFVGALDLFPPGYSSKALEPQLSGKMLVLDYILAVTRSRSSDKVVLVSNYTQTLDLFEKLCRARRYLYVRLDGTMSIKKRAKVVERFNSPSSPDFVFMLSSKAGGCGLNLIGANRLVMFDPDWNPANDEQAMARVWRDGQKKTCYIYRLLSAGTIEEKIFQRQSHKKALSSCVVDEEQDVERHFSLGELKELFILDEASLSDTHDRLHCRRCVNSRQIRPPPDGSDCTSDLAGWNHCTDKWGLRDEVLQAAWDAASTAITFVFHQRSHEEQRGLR
RAD52 anneal inh = blocks human RAD52 DNA annealing; recombinant RAD52 DNA annealing, FRET fluorescence; inhibition, % at 18.7 µM; P43351; actives 0.46% (n = 360,000);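 active = every replicate showing at least 50% inhibition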
FID counter = fluorescent intercalator displacement, NS3 helicase counter-screen | DNA fluorescent intercalator displacement, fluorescence | inhibition, % at 7.9 µM | actives 0.17% (n = 290,000) | AID 1845; in the data active = inhibition above about 37%;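 also: 0% = vehicle and 100% = reference compound; higher means more ethidium bromide displaced from hairpin DNA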
UBC13 polyUb = inhibitors of human UBC13 polyubiquitin chain formation. TR-FRET. P61088. inhibition, % at 20 µM. actives 0.47% (n = 330,000); in the data active = inhibition above about 45%, passing the limit was not always enough
Apaf1 inhib = human Apaf-1 inhibition | AID 489030 | inhibition, % at 20 µM | reconstituted apoptosome caspase-3 activity, DEVD-Rh110 fluorescence | O14727 | actives 0.71% (n = 330,000); active = inhibition of at least 40% at 20 µM;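 also: plate controls were DMSO wells for no effect and DEVD-CHO caspase inhibitor wells for full effect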
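Material: reconstituted apoptosome with Apaf-1, cytochrome c, caspase-9, procaspase-3, dATP. Technique: Rh110 fluorescence intensity. Buffer or medium: pH 7.5 Hepes buffer with CHAPS, BSA, DTT. Times: 30 min plus 50 min, RT.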
Neddylation inh = cullin neddylation inhibition | TR-FRET cullin neddylation, biochemical | calls only at 25 µM | actives 0.58% (n = 360,000) | AID 651699; in the data active = inhibition above about 36%
Casp3 UBC13 ctr = caspase-3 inhibition (UBC13 counter-screen); AID 488856; inhibition, % at 20 µM; shares compounds with UBC13 polyUb; Recombinant caspase-3, Caspase-Glo 3/7 luminescence, 60 min; actives 4% (n = 1,400);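 active = mean inhibition across replicates above about 26%, limit read from the data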;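 also: plate controls were DMSO with caspase-3 for no effect and DMSO wells lacking enzyme for full effect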
UBC13 confirm = human UBC13 polyubiquitin inhibition, confirmed | shares compounds with UBC13 polyUb | UBC13 polyubiquitination, TR-FRET, biochemical | inhibition, % at 10 µM | actives 68% (n = 1,400) | AID 488859; in the data active = inhibition above about 45%
* hit, by the source's call; i = inactive; ? = inconclusive; / = not tested or not shown; + = active, no number. Sampled rows, rich in hits. Any-hit rate of the full collection: about 1.6%.

SMILES	RAD54 branch	RAD52 anneal inh	FID counter	UBC13 polyUb	Apaf1 inhib	Neddylation inh	Casp3 UBC13 ctr	UBC13 confirm
CCN1CCN(CCNC(=O)c2ccc3c(c2)N(Cc2ccc(F)cc2)C(=O)/C(=C/c2ccccc2)S3)CC1	66*	73*	31	65*	37	i	2	92*
COc1cc(-c2cc(C(=O)Nc3ccc(S(N)(=O)=O)cc3)c3ccccc3n2)cc(OC)c1OC	3	-10	-27	60*	15	/	-1	48*
Cn1c(=O)c2c(ncn2Cc2ccccc2)n(C)c1=O	2	-7	-4	50*	-9	i	-2	30
CC(C)c1ccc(NC(=O)C[n+]2ccn(C3=C([O-])c4ccccc4C3=O)c2)cc1	/	-14	10	56*	24	i	-4	47*
C[C@@H]1CN([C@@H](C)CO)C(=O)c2cccc(NC(=O)c3ccncc3)c2O[C@H]1CN(C)S(=O)(=O)c1ccccc1	3	-20	/	/	/	/	/	/
CCC(=O)N1CC[C@H]2[C@@H]1c1cc(-c3cccc(F)c3)ccc1N(C)[C@H]2CO	-14	/	/	/	/	/	/	/
CCCCNC(=O)c1ccc2nc(-c3ccco3)c(-c3ccco3)nc2c1	7	18	-9	-79	28	i	/	/
C[C@@H]1CN([C@@H](C)CO)C(=O)c2cc(C#CCN(C)C)cnc2O[C@@H]1CN(C)C	-13	6	/	/	/	/	/	/
C#CCOCCOCCOCCNc1nc(N2CCN(C(=O)CCCCCCCCCCNC(=O)[C@H](CCCCN)n3cc(C)nn3)CC2)nc(N2CCN(C(=O)CCCCCCCCCCNC(=O)[C@@H]([C@H](C)CC)n3cc(CCCCCN)nn3)CC2)n1	42	/	/	126*	82*	i	-1	128*
Cc1nc(N)sc1C(=O)OCC(C)C	3	-10	-8	56*	-5	i	-5	42
CC(C)NC(=O)Nc1cccc2c1O[C@H](CN(C)S(=O)(=O)c1cn(C)cn1)[C@@H](C)CN([C@H](C)CO)C2=O	6	-19	/	/	/	/	/	/
CCCOc1ccc(-c2nc(C#N)c(N3CCN(CC)CC3)o2)cc1	/	/	18	9	18	/	/	/
C[C@H]1CN([C@@H](C)CO)C(=O)c2cc(NC(=O)Cn3cnnn3)ccc2O[C@H]1CN(C)C(=O)Nc1ccc(F)cc1	3	-9	/	/	/	/	/	/
CC[C@H](C)[C@@H](CN[C@H](C)CNC)NCCC(c1ccccc1)c1ccccc1	11	25	28	55*	9	i	-4	37
O=C(CCCN1C(=O)/C(=C/c2ccccc2Cl)SC1=S)NNC(=O)c1ccc(Cl)cc1	/	-140	-11	58*	17	i	-1	83*
CC(=NCc1ccco1)c1c(C)[nH]n(-c2nc3ccccc3s2)c1=O	/	/	2	53*	-13	i	78*	?
O=C(c1ccccc1)N1CC2(C1)[C@H](c1ccccc1)[C@H](CO)N2Cc1cc(F)ccc1F	/	-1	/	/	/	/	/	/
COc1ccc(C[C@H]2CN3C(=NC[C@@H]3Cc3ccc(O)cc3)N2C[C@H](C)NC(=O)c2ccc(C)c(Br)c2)cc1	1	/	/	59*	28	i	-1	52*
C[C@H](CO)N1C[C@H](C)[C@@H](CN(C)S(C)(=O)=O)Oc2ccc(NC(=O)C3CCCCC3)cc2CC1=O	-1	-16	/	/	/	/	/	/
O=C1O[C@H](c2ccccc2)[C@H](c2ccccc2)N2[C@H]1[C@@H](C(=O)N1CCN(c3ncccn3)CC1)[C@]1(C(=O)Nc3ccccc31)[C@H]2c1ccc(O)cc1	-8	10	/	/	/	/	/	/
CS(=O)(=O)Nc1ccccc1C(=O)NCCSCc1ccccc1	/	-11	-13	9	-2	/	/	/
COC(=O)C[C@@H]1CC[C@@H]2[C@@H](COc3ccc(NS(=O)(=O)c4ccccc4Cl)cc3C(=O)N2C)O1	2	14	/	/	/	/	/	/
CN(CCNC(=O)C1CCN(c2ncnc3c2nc2n3CCCCC2)CC1)Cc1ccccc1	3	-5	-2	91*	-3	i	-1	106*
COc1ccc2nc3oc(C(=O)NC4CCN(Cc5ccccc5)CC4)cc3cc2c1	19	/	1	58*	19	/	0	26
CCc1ccc(Nc2n[n+](-c3ccccc3)c(/C=C/c3ccccc3)s2)cc1	/	/	-17	70*	18	/	4	24
SMILES	RAD54 branch	RAD52 anneal inh	FID counter	UBC13 polyUb	Apaf1 inhib	Neddylation inh	Casp3 UBC13 ctr	UBC13 confirm
CC(=O)Nc1ccc2c(c1)C(=O)N(c1cccc(C)c1)C2=O	/	-16	-3	46*	-12	i	2	40
COc1ccccc1NC(=O)CN1CCC(n2nnc3cc(F)ccc32)CC1	6	/	-12	70*	11	i	-3	69*
COc1ccc(CN2C(=O)c3cccc4cccc2c34)cc1F	1	-17	-24	64*	12	/	0	62*
O=C(C[n+]1cc(-c2ccc(Cl)cc2)n2c1CCC2)N1c2ccccc2Sc2ccccc21	14	/	20	8	10	i	/	/
Cc1nc(N)sc1C(=O)N/N=C/c1cccnc1	/	-18	-14	92*	1	i	24	108*
Cc1ccc(C2=N/C(=C\N3CCCCC3)C(=O)O2)cc1	-3	/	-14	-3	4	i	/	/
CCCC[n+]1ccn(-c2nc3ccccc3nc2[N-]S(=O)(=O)c2ccccc2)c1	-16	3	-11	6	-20	i	/	/
C#CCOCCOCCOCCNc1nc(N2CCN(C(=O)[C@H](Cc3ccc(O)cc3)n3cc([C@@H](N)C(C)CC)nn3)CC2)nc(N2CCN(C(=O)[C@H](Cc3cc4ccccc4[nH]3)n3cc([C@@H](N)C(C)CC)nn3)CC2)n1 (stereo not given in full)	7	/	51*	77*	33	i	-2	66*
C#CCOCCOCCOCCNc1nc(N2CCN(C(=O)[C@H]([C@@H](C)CC)n3cc([C@@H](N)CC(C)C)nn3)CC2)nc(N2CCN(C(=O)[C@H]([C@@H](C)CC)n3cc([C@@H](N)CC(C)C)nn3)CC2)n1	7	-22	34	66*	10	i	-1	56*
O=C(C[C@@H]1C=C[C@H](NS(=O)(=O)c2ccc(F)cc2)[C@@H](CO)O1)NCc1ccccc1F	/	4	/	/	/	/	/	/
COc1ccc(COCC(O)CN2CCC(CN3C(=O)c4cccc5cccc(c45)C3=O)CC2)cc1OC (stereo not given)	/	/	12	73*	2	i	-4	65*
CCCNC(=O)C[C@H]1CC[C@H]2[C@@H](COC[C@@H](O)CN2Cc2cccc(F)c2)O1	-1	-1	/	/	/	/	/	/
CCCC#Cc1cnc2c(c1)C(=O)N([C@@H](C)CO)C[C@@H](C)[C@@H](CN(C)C(=O)Nc1ccccc1OC)O2	4	0	/	/	/	/	/	/
CN(C)CCCN(C(=O)CCc1ccccc1)c1nc2ccc(F)cc2s1	/	/	13	31	10	i	/	/
